Experiment [1] concerns MCF7. The experiment is described as follows: Inhibition of DNA synthesis in MCF-7 cells. It counts as functional, cell-based. The settings on record: Homo sapiens. The method, boiled down:
(§1)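 Cells seeded at 10^5/well and grown 24 h at 37 °C, then given inhibitor in DMSO at 3-5 concentrations, 3-4 wells each, for 48 h. [3H]thymidine pulse for 2 h. TCA-precipitated label solubilized in perchloric acid and counted.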

Experiment [2] deals with OVCAR-3. The experiment is described as follows: In vitro cytotoxicity against human ovarian OVCAR-3 cells. It counts as functional.
Experiment [3] relates to HCT-116. The experiment is described as follows: In vitro cytotoxicity against human colon HCT116 cell culture. The experiment is classed as functional.
Experiment [4] deals with SF-539. The experiment is described as follows: In vitro cytotoxicity against human CNS SF-539 cells. It counts as functional.
The target in experiment [5] is Tyrosine-protein kinase SYK (Homo sapiens, UniProt P43405). In words: In vitro inhibition of Syk protein tyrosine kinase. It counts as functional. Put shortly: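 Full-length GST-Syk from baculovirus-infected Sf9 cell lysates, held on glutathione-agarose. Stopped with 10 mM EDTA, beads washed, read by scintillation counting. IC50 determined graphically against DMSO control.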

For experiment [6], the target named is Epidermal growth factor receptor (Mus musculus, UniProt Q01279). In words: Inhibition of epidermal growth factor receptor phosphorylation in BaF3 mouse lymphoid cells. The experiment is classed as cell-based. Put shortly:
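BaF3/EGFR cells serum-starved 24 h, then about 10^7 cells/mL treated 2 h at 37 °C with inhibitor at 3-5 concentrations. Chilled 20 min, then given EGF 100 ng/mL for 7 min on ice. Lysates precipitated on concanavalin A beads, run on SDS/PAGE, and immunoblotted with antiphosphotyrosine using ECL detection.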

Experiment [7] deals with MCF-10A. The experiment is described as follows: Inhibition of DNA synthesis in MCF-10A cells. The experiment is classed as functional, cell-based. The settings on record: Homo sapiens. Put shortly:
as §1

The subject of experiment [8] is SN12C. In words: In vitro cytotoxicity against human renal SN12C cells. It counts as functional.
For experiment [9], the system named is MDA-MB-435. In words: In vitro cytotoxicity against human breast MDA-MB-435 cells. It counts as functional.
Experiment [10] has as its system CCRF-CEM. The experiment is described as follows: Cytotoxic effect on human leukemia CCRF-CEM cells. It counts as functional.
In experiment [11] the test system is UACC-62. The experiment is described as follows: In vitro cytotoxicity against human melanoma UACC-62 cells. The experiment is classed as functional.
Experiment [12] addresses Tubulin beta chain (Bos taurus, UniProt Q6B856). The experiment is described as follows: Inhibition of bovine tubulin polymerization. The method, boiled down:
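Electrophoretically homogeneous bovine brain tubulin. Polymerization followed spectrophotometrically with a temperature jump from 2-4 °C to 30 °C.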

In experiment [13] the test system is HOP-62. In words: In vitro cytotoxicity against human lung HOP-62 cells. It counts as functional.
Experiment [14] concerns DU-145. In words: In vitro cytotoxicity against human prostate DU-145 cells. The experiment is classed as functional.
The subject of experiment [15] is Cancer cell lines. The experiment is described as follows: Mean graph mid point (MGM) for growth inhibition of all human cancer cell lines successfully tested. It counts as functional.

Chain of Tubulin beta chain (Q6B856 whole entry): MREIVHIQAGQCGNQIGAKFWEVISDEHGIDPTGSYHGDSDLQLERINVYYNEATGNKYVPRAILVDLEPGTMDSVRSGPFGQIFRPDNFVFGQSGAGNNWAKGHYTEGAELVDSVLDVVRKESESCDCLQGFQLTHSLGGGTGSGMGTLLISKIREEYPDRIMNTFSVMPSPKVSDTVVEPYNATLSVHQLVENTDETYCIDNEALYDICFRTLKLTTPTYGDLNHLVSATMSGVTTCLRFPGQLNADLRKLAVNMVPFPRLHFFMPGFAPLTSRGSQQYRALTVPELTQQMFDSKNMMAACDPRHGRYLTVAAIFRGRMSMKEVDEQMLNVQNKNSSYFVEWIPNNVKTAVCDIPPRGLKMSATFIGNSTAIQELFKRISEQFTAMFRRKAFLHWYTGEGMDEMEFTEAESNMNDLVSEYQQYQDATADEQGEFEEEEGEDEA
Chain of Epidermal growth factor receptor (Q01279 whole entry): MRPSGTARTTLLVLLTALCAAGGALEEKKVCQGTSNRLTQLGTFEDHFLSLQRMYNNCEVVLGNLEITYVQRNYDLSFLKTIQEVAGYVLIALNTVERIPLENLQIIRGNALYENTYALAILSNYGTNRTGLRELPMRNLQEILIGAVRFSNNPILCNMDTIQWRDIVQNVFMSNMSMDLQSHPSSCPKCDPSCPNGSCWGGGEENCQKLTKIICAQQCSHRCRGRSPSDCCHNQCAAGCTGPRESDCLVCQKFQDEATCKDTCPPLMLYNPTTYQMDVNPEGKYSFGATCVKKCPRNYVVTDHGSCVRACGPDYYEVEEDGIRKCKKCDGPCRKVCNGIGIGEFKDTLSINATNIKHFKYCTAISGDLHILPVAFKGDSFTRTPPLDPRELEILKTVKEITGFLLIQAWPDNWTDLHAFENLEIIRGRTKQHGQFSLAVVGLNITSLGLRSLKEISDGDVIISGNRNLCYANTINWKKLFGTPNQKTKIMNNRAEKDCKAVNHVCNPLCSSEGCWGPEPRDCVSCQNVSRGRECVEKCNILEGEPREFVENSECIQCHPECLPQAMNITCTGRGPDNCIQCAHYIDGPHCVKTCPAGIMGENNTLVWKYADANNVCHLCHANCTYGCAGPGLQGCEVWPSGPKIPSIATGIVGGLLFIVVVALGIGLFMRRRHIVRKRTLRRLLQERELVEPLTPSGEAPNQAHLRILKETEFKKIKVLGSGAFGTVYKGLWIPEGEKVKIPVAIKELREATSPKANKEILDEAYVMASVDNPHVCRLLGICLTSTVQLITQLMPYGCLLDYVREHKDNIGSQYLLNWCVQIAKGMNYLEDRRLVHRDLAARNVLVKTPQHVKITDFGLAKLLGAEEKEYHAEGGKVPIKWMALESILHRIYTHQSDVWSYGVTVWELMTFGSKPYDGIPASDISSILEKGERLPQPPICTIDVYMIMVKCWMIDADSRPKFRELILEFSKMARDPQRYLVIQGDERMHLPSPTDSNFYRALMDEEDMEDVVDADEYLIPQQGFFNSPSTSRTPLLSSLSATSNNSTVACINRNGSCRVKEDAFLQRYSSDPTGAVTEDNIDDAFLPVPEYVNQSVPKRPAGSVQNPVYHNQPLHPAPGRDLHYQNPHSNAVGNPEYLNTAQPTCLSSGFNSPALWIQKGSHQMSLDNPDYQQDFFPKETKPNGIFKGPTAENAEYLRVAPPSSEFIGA

Take `O=C(NCCc1ccccc1)c1cc(NCc2cc(O)ccc2O)ccc1O`: the IC50 turned out to be 9 µM in experiment [1]; 5 µM in [5]; 10 µM in [6]; 11 µM in experiment [7]; 3.6 µM in experiment [12]. Also, the GI50 in experiment [2] came to 7.7 µM; in experiment [3], 18 µM; in experiment [4], 17 µM; in experiment [8], 18 µM; in experiment [9] it was 19 µM; in [10], 2.7 µM. Also, the GI50 was determined as 14 µM in experiment [11], 20 µM in experiment [13] and 16 µM in [14]. In experiment [15], this molecule registered an MGM of 14.8 µM.

Take `O=C(NCCc1ccc(Br)cc1)c1cc(NCc2cc(O)ccc2O)ccc1O`: the IC50 turned out to be 7 µM in experiment [1]; 45 µM in [5]; 35 µM in [6]; 6 µM in experiment [7]; 4.2 µM in [12]. Further, the GI50 in experiment [2] came out at 4.2 µM; in [3], 7.6 µM; in experiment [4], 15.8 µM; in experiment [8], 6.3 µM; in experiment [9] it was 10 µM; in [11], 8.6 µM. Further, the GI50 stood at 18 µM in experiment [13] and 16 µM in experiment [14]. Besides, in experiment [15], the MGM came to 7.6 µM.

`O=C(NCCCc1ccccc1)c1ccc(NCc2cc(O)ccc2O)cc1`: the IC50 in experiment [1] is 0.4 µM; in experiment [5], 35 µM; in experiment [6] it was 33 µM; in experiment [7], 3 µM; in experiment [12], 5.7 µM. Moreover, the GI50 in experiment [2] was 3 µM; in [3], 6.4 µM; in experiment [4] it was 3.4 µM; in experiment [8], 3.2 µM; in experiment [9], 5.8 µM; in [10] it was 0.83 µM. The figures for the GI50 in experiment [11], in experiment [13] and in experiment [14] were 7.9 µM, 16 µM and 13 µM, respectively. Further, the MGM in [15] amounted to 5.3 µM.

As to `O=C(NC1CCc2ccccc2C1)c1cc(NCc2cc(O)ccc2O)ccc1O` (stereo unspecified), the IC50 in [1] stood at 10 µM; in experiment [5] it was 8 µM; in experiment [6], 4 µM; in [7], 6 µM; in [12] it was 5.3 µM. Also, the GI50 amounted to 7.9 µM in experiment [2]; 16 µM in experiment [3]; 2.7 µM in experiment [4]; 18 µM in experiment [8]; 9.2 µM in [9]; 1.4 µM in experiment [10]. Further, the GI50 in experiment [11] was 14 µM; in experiment [13], 17 µM; in experiment [14] it was 17 µM. In experiment [15], this molecule had an MGM of 11.2 µM.

Consider `COc1ccc(CCNC(=O)c2cc(NCc3cc(O)ccc3O)ccc2O)cc1`, for which the IC50 is 14 µM in [1]; 50 µM in [5]; over 100 µM in experiment [6]; 11 µM in experiment [7]; 4.2 µM in [12]. Also, the GI50 was 5.5 µM in [2]; 23 µM in experiment [3]; 16 µM in [4]; 72 µM in experiment [8]; 16 µM in experiment [9]; 3.2 µM in experiment [10]. For the same molecule, the figures for the GI50 in experiment [11], in [13] and in [14] were 14 µM, 12 µM and 21 µM, respectively. The MGM in experiment [15] is 15.4 µM.

For the molecule `O=C(NCCc1ccc(Cl)cc1)c1cc(NCc2cc(O)ccc2O)ccc1O`, the IC50 in experiment [1] amounted to 13 µM; in experiment [5] it was 25 µM; in [6], 46 µM; in [7], 9 µM; in [12], 3.2 µM. The GI50 in experiment [2] turned out to be 5.9 µM; in [3], 15 µM; in [4] it was 8.4 µM; in [8], 9.8 µM; in experiment [9] it was 20 µM; in experiment [10], 1.6 µM. The GI50 in experiment [11] is 13 µM; in [13], 17 µM; in experiment [14], 16 µM. The same molecule gave an MGM in [15] of 10 µM.

Regarding `O=C(NCCc1ccc(O)cc1)c1cc(NCc2cc(O)ccc2O)ccc1O`, the IC50 in [1] came to 16 µM; in experiment [5], 5 µM; in experiment [6], 300 µM; in [7] it was 15 µM; in experiment [12], 4.5 µM. Moreover, the GI50 in experiment [2] stood at 62 µM; in experiment [3], 16 µM; in [4], 2.5 µM; in experiment [8], 19 µM; in experiment [9] it was 23 µM; in [11], 18 µM. Moreover, the figures for the GI50 in [13] and in [14] were 2.5 µM and 17 µM, respectively. The MGM in experiment [15] turned out to be 20.4 µM.

For `O=C(NCCc1ccccn1)c1cc(NCc2cc(O)ccc2O)ccc1O`, the IC50 in [1] came out at 11 µM; in [6], 15 µM; in [7], 7 µM; in experiment [12] it was 3.6 µM. The 50% growth inhibitory concentration (GI50) in experiment [2] came out at 17 µM; in experiment [3] it was 17 µM; in experiment [4] it was 29 µM; in experiment [8] it was 19 µM; in experiment [9] it was 13 µM; in experiment [10], 1 µM. Besides, the GI50 in experiment [11] worked out at 17 µM; in [13] it was 20 µM; in experiment [14] it was 17 µM. Besides, the MGM in [15] was determined as 16 µM.

`O=C(NCc1ccccc1)c1cc(NCc2cc(O)ccc2O)ccc1O`: the IC50 in experiment [1] came out at 17 µM; in experiment [5], 25 µM; in [6] it was 8 µM; in experiment [7], 17 µM; in [12] it was 3.2 µM. Moreover, the GI50 in experiment [2] is 21 µM; in [3] it was 17 µM; in [4], 21 µM; in [8] it was 12 µM; in [9] it was 30 µM; in experiment [10], 3.2 µM. Besides, the GI50 in [11] was 15 µM; in [13], 23 µM; in [14] it was 16 µM. The same molecule displayed an MGM in [15] of 15.5 µM.

On to `CCCCCCCCCCCCNC(=O)c1cc(NCc2cc(O)ccc2O)ccc1O`, for which the IC50 in experiment [1] is 1 µM; in experiment [5] it was 50 µM; in experiment [6], 35 µM; in [7], 3 µM; in experiment [12] it was over 40 µM. Besides, the GI50 in experiment [2] came out at 1.9 µM; in experiment [3], 2.1 µM; in [4], 20 µM; in experiment [8] it was 2.6 µM; in experiment [9] it was 3.2 µM; in experiment [10] it was 0.34 µM. The results for the GI50 in [11], in experiment [13] and in experiment [14] were 3.2 µM, 3.8 µM and 11 µM, respectively. Also, in experiment [15], the MGM was 2.7 µM.

On to `O=C(NCCc1ccccc1)c1cccc(NCc2cc(O)ccc2O)c1`, for which the IC50 is 5 µM in experiment [1]; over 100 µM in [5]; 500 µM in experiment [6]; 6 µM in experiment [7]; 6.9 µM in experiment [12]. The GI50 in experiment [2] was 2.8 µM; in experiment [3] it was 16 µM; in [4] it was 15 µM; in [8] it was 13 µM; in experiment [9], 15 µM; in experiment [10] it was 4.4 µM. For the same molecule, the GI50 in experiment [11] was 13 µM; in experiment [13] it was 3.8 µM; in [14] it was 17 µM. Also, the MGM in [15] came out at 12.1 µM.

Regarding `O=C(NCc1ccccc1)c1ccc(NCc2cc(O)ccc2O)cc1`, the IC50 in experiment [1] is 16 µM; in experiment [5], 18 µM; in [6] it was over 100 µM; in [7], 34 µM. Besides, the GI50 in experiment [2] amounted to 6.8 µM; in experiment [3], 10 µM; in [4], 9.7 µM; in experiment [8], 9.7 µM; in [9] it was 12 µM; in experiment [10], 2.7 µM. The GI50 was found to be 12 µM in [11], 20 µM in experiment [13] and 15 µM in [14]. This molecule also gave an MGM in experiment [15] of 8.8 µM.

For `O=C(NCCc1ccccc1)c1ccc(NCc2cc(O)ccc2O)cc1`, the IC50 was 3 µM in experiment [1]; 5 µM in experiment [5]; over 200 µM in experiment [6]; 7 µM in experiment [7]; 4.9 µM in experiment [12]. Further, the GI50 in experiment [2] came to 2.7 µM; in experiment [3] it was 7.4 µM; in experiment [4], 8.5 µM; in experiment [8], 7.4 µM; in experiment [9], 5.1 µM; in [10] it was 0.59 µM. Besides, the results for the GI50 in experiment [11], in [13] and in experiment [14] were 9.4 µM, 13 µM and 14 µM, respectively. The molecule further returned an MGM in experiment [15] of 6.4 µM.

Take `O=C(NCCCc1ccccc1)c1cc(NCc2cc(O)ccc2O)ccc1O`: the IC50 in [1] stood at 2 µM; in experiment [5] it was 28 µM; in experiment [6] it was 1 µM; in experiment [7], 2 µM; in experiment [12], 5 µM. Further, the GI50 in experiment [2] is 6.5 µM; in experiment [3], 24 µM; in [4] it was 16 µM; in experiment [8], 15 µM; in experiment [9], 18 µM; in experiment [10], 2.4 µM. The figures for the GI50 in experiment [11], in experiment [13] and in experiment [14] were 14 µM, 22 µM and 8.4 µM, respectively. In experiment [15], this molecule came in with an MGM of 13.2 µM.

As a reminder, the IC50 is the concentration that gives 50% inhibition. Higher therefore signals lower potency. The term GI50 denotes the concentration giving 50% growth inhibition. Higher therefore signals lower sensitivity of the cells.

Source of the values: ChEMBL document CHEMBL1134836, “Design, synthesis, and biological evaluation of a series of lavendustin A analogues that inhibit EGFR and Syk tyrosine kinases, as well as tubulin polymerization” (J Med Chem, 2001).
